In article PMC11825259 (Heliyon, 2024):
pKi: −log10 of the molar value.

Molecular target: urease (Canavalia ensiformis, UniProt P07374)
Assay: In vitro kinetic assay
Format: biochemical, jack bean
Procedure, shortened: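 Jack bean urease was run without and with several concentrations of the test compound, and the data were plotted as Lineweaver–Burk double-reciprocal plots. A secondary replot of Km against inhibitor concentration gave Ki. All data were in triplicate.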

Sequence of urease (P07374 whole entry, looked up): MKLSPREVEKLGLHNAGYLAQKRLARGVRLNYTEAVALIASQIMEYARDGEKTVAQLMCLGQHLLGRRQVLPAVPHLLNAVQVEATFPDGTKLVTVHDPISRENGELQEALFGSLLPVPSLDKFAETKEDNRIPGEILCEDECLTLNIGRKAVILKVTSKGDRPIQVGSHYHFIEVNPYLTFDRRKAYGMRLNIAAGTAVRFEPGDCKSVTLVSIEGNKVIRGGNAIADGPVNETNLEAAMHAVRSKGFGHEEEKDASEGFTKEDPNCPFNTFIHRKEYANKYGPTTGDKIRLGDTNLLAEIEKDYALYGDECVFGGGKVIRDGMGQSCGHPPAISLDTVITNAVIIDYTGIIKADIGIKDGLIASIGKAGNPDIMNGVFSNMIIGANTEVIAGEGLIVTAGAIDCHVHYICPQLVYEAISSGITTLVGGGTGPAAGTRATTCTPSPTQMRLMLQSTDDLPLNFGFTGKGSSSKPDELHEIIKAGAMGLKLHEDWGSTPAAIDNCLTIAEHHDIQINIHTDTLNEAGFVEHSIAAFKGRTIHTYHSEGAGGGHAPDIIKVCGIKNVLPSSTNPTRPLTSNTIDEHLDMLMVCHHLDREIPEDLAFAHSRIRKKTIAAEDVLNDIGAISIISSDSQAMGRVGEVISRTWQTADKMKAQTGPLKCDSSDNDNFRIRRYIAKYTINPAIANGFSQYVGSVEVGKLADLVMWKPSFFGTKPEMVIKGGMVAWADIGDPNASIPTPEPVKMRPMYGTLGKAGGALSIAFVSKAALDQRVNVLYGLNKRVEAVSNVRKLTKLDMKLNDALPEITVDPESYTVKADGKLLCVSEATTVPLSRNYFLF

With `Cc1cc(OCC(=O)N/N=C/c2ccc(OCc3cn(Cc4ccccc4)nn3)cc2)c2c(C)cc(=O)oc2c1` [13a, (E)-N'-(4-((1-Benzyl-1H-1,2,3-triazol-4-yl)methoxy)benzylidene)-2-((4,7-dimethyl-2-oxo-2H-chromen-5-yl)oxy)acetohydrazide] the pKi was 5.70 and the “type of urease inhibition” value (Lineweaver-Burk plot) was “uncompetitive inhibitor”.
